# From ChEMBL document CHEMBL4145474, “Discovery of novel piperonyl derivatives as diapophytoene desaturase inhibitors for the treatment of methicillin-, vancomycin- and linezolid-resistant Staphylococcus aureus infections” (Eur J Med Chem, 2018)
# pIC50: −log10 of the molar value. Activity calls are given as the source filed them. The rule behind the calls is not given here.
# How the values were obtained:
# Staphylococcus aureus = assay: Antibacterial activity against wild type Staphylococcus aureus Newman infected in BALB/c mouse assessed as decrease in bacterial survival in mouse liver at 0.4 mg, ip bid administered 4.5 days before 12 hrs bacterial infection measured after 90 hrs relative to control; format: functional
# [1] = biological target: T1, 4,4'-diapophytoene desaturase (4,4'-diaponeurosporene-forming) (Staphylococcus aureus (strain Newman)) (UniProt O07855); assay: Inhibition of Staphylococcus aureus Newman 6His-tagged CrtN expressed in Escherichia coli BL21(DE3) assessed as 4,4'-diapophytoene accumulation by UV-HPLC analysis; details: Staphylococcus aureus subsp. aureus str. Newman
# T1 sequence (whole entry): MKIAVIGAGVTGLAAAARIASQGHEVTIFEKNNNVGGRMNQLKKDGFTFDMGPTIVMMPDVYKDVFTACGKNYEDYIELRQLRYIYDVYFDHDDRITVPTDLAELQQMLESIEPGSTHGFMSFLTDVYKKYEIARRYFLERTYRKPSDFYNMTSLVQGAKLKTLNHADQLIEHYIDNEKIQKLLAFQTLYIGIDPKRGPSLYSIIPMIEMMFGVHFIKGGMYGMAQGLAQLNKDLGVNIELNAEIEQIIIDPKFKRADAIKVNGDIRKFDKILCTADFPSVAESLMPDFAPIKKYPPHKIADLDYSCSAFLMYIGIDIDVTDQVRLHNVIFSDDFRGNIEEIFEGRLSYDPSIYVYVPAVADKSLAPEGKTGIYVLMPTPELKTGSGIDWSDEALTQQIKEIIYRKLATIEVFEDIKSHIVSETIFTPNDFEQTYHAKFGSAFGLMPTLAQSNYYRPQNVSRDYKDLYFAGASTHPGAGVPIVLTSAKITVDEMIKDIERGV
# How it was run: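 Substrate was E. coli-derived diapophytoene emulsified with phosphatidylcholine in 0.02 M HEPES pH 7.5. Run anaerobically (glucose oxidase 20 U/mL, catalase 20000 U/mL, glucose 2 mM final) overnight at 37 °C, stopped with methanol. Triplicate; diapophytoene monitored by HPLC at 286 nm.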
# [2] = biological target: Voltage-gated inwardly rectifying potassium channel KCNH2 (Homo sapiens, UniProt Q12809); assay: Inhibition of human ERG expressed in CHO cells at holding potential of -80 mV by whole cell Qpatch assay; format: cell-based
# Chain of Voltage-gated inwardly rectifying potassium channel KCNH2 (Q12809 whole entry): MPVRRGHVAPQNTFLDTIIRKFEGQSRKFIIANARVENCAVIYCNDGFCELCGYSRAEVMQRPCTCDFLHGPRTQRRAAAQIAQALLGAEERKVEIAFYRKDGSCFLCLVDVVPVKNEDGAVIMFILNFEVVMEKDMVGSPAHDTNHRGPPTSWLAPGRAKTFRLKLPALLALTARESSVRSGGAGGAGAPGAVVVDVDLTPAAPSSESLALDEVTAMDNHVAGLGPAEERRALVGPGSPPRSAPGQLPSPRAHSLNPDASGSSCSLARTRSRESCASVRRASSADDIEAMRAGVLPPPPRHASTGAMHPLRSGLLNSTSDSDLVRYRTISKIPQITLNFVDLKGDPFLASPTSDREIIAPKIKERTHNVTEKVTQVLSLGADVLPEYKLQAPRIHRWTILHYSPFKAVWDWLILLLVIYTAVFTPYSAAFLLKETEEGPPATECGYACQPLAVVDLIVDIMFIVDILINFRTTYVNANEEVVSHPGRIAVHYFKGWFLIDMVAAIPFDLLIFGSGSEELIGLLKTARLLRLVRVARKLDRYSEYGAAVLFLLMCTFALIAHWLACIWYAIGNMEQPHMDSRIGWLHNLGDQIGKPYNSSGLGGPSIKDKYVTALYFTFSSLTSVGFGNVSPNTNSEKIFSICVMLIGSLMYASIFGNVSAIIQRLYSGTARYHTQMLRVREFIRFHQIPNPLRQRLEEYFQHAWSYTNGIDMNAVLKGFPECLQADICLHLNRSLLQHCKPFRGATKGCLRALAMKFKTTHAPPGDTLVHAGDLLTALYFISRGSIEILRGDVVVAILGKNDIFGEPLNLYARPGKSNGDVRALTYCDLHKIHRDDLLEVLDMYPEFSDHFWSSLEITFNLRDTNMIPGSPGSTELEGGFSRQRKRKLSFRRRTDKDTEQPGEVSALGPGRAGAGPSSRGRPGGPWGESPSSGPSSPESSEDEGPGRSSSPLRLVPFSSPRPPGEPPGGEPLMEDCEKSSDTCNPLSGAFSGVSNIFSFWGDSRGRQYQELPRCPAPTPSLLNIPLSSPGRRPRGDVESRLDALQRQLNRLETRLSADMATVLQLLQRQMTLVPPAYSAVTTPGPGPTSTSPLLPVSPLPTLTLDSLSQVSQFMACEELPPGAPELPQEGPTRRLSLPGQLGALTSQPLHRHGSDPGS
# [3] = biological target: T1, 4,4'-diapophytoene desaturase (4,4'-diaponeurosporene-forming) (Staphylococcus aureus (strain Newman)); assay: Inhibition of CrtN in methicillin-resistant Staphylococcus aureus USA400 MW2 assessed as bacterial survival at 1 uM after 24 hrs by H2O2 killing assay (reference value: 26.33%)
# [4] = biological target: T2, 4,4'-diapophytoene desaturase (4,4'-diaponeurosporene-forming) (Staphylococcus aureus (strain Newman), UniProt O07855); assay: Inhibition of Staphylococcus aureus Newman 6His-tagged CrtN expressed in Escherichia coli BL21(DE3) assessed as 4,4'-diapophytoene accumulation
# T2 sequence (O07855 whole entry): T1 sequence (whole entry)
# HepG2 = assay: Cytotoxicity against human HepG2 cells assessed as reduction in cell viability after 72 hrs by CCK-8 assay; format: functional; details: HepG2, 72 h
# How it was run: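 HepG2 or HEK-293T cells were seeded at 5000 per well and grown 24 h at 37 °C, 5% CO₂. Cells were then exposed to compound for 72 h; compound came from DMSO, diluted in medium to final DMSO <0.4%, with a DMSO-matched vehicle control. Viability was read by 10% CCK-8 for 1 h, absorbance 450 nm, in triplicate.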
smiles,measurement,setting,value
CN(C/C=C/C=C/c1ccc(C(F)(F)F)cc1F)Cc1ccc2c(c1)OCO2.Cl,Activity,Staphylococcus aureus,98.74%
same,inhibition,[1],Active
same,pIC50,[2],4.85
same,Survival,[3],2.33%
same,pIC50,[4],6.39
same,CC50,HepG2,90.3 µM
